Source: PubChem BioAssay
bIAP inh: bovine intestinal alkaline phosphatase inhibitors, primary screen, selectivity assay for TNAP inhibitor project, biochemical, bovine IAP, CDP-star luminescence; alkaline phosphatase, intestinal [Bos taurus]; purified bovine IAP, 30 min; inhibition, % at 20 µM; 190,000 tested, under 10 active; AID 1019, 2008;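 active = over 50% inhibition of intestinal alkaline phosphatase at 20 µM in the single-dose screen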
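test system = bovine IAP enzyme | medium = DEA buffer 100 mM, pH 9.8, with MgCl2 1.0 mM, ZnCl2 0.02 mM | detection = luminescence | dosing = single compound dose of 20 µM, 2% DMSO final | incubation = 30 min reaction at room temperature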
bIAP activator: bovine intestinal alkaline phosphatase activators, primary screen, biochemical, bovine IAP, CDP-star luminescence. purified bovine IAP, 30 min; active compounds read high; fold of DMSO-control signal, blank-subtracted. activation factor at 20 µM. AID 1016, 2008. alkaline phosphatase, intestinal [Bos taurus]. actives 0.17% (n = 200,000);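 active = activation factor of 2 or more at 20 µM, a signal rise over negative controls twice the positive control's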
hIAP act: human IAP activators, primary screen, biochemical, luminescence, uHTS; Intestinal-type alkaline phosphatase (Homo sapiens), P09923; purified human IAP, CDP-Star luminescence, 30 min; active compounds read high; 1 = vehicle-only enzyme, 0 = enzyme-free background; activation factor at 10 µM; actives 0.16% (n = 330,000); AID 2524, 2010;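 active = activation factor of the enzyme at least 2-fold when tested at 20 µM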
Target sequence (P09923 whole entry, looked up): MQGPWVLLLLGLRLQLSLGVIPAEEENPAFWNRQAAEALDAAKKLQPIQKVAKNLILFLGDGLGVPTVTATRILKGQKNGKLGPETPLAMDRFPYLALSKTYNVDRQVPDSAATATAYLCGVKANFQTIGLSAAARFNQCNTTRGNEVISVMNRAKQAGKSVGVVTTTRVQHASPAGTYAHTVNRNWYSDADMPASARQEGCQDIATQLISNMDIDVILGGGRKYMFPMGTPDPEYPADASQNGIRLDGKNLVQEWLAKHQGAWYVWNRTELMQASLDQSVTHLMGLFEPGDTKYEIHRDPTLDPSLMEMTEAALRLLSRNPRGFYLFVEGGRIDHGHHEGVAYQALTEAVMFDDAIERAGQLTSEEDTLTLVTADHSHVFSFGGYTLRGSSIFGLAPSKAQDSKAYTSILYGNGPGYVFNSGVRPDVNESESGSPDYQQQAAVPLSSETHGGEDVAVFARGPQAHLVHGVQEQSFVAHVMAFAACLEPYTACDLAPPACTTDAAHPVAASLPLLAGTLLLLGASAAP
mIAP inh: inhibitors of mouse IAP, primary screen, biochemical, luminescence, uHTS | intestinal alkaline phosphatase [Mus musculus] | purified mouse IAP, CDP-Star luminescence, 30 min | inhibition, % at 10 µM | actives 0.2% (n = 330,000) | AID 2806, 2010;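 active = inhibition of at least 40% at 10 µM in the primary screen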;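 also: plate controls were DMSO with enzyme for no effect and no enzyme wells for full effect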
mIAP act: activators of mouse IAP, primary screen, biochemical, luminescence, uHTS | intestinal alkaline phosphatase [Mus musculus] | muIAP, CDP-Star luminescence, 30 min; active compounds read high; 1 = vehicle-only enzyme signal, 0 = enzyme-free wells | activation factor at 10 µM | actives 0.24% (n = 330,000);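 active = activation factor of at least 2 at 20 µM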
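System: Mouse IAP enzyme | Also added: CDP-Star substrate | Dosing: Compounds dispensed in DMSO | Schedule: 30 min enzyme-substrate-compound incubation at room temperature | Technique: Chemiluminescence readout | Control set: DMSO-only wells and no-enzyme negative control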
hIAP block: human IAP inhibitors, primary screen, biochemical, luminescence, uHTS; purified IAP, CDP-Star luminescence, 30 min; inhibition, % at 10 µM; actives 0.12% (n = 330,000);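 active = inhibition reaching a set limit with compound at 10 µM in the primary screen, cut at about 35% in these data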;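 also: plate controls were DMSO wells with enzyme for no effect and no-enzyme buffer wells for full effect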
mIAP inh confirm: inhibitors of mouse IAP, confirmation, biochemical, luminescence, single concentration; AID 434971, 2010; shares compounds with mIAP inh; actives 4.7% (n = 11,000); purified mouse IAP, CDP-Star luminescence, 30 min; inhibition, % at 10 µM;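 active = inhibition of at least 40% at 10 µM in either of the two replicates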;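 also: plate controls were DMSO wells with enzyme for no effect and buffer wells lacking enzyme for full effect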
Starred values were filed as active, the others as inactive. Most compounds without a hit are left out; they make up all but 0.72% or so of the library.

Cc1cc(-c2ccc(N=Nc3c(S(=O)(=O)O)cc4cc(S(=O)(=O)O)cc(N)c4c3O)c(C)c2)ccc1N=Nc1c(S(=O)(=O)O)cc2cc(S(=O)(=O)O)cc(N)c2c1O was read as hIAP act 0.72, mIAP inh 77*, mIAP act 0.23, hIAP block 28 and mIAP inh confirm 83*.
Screening O=C(NCCc1ccccc1)c1ccc(Cl)c(S(=O)(=O)N2CCOCC2)c1 returned hIAP act 1.2, mIAP inh 9, mIAP act 0.91 and hIAP block -21.
Screening C=CCN(CC(O)c1cccc([N+](=O)[O-])c1)C(C)CCc1ccccc1 (centres undefined) returned hIAP act 1, mIAP inh 3, mIAP act 0.97 and hIAP block -1.
Screening N=C1/C(=C\c2coc3ccc(O)cc3c2=O)C(=O)N=C2SC=CN12 returned hIAP act 1.1, mIAP inh 59*, mIAP act 0.41, hIAP block -7 and mIAP inh confirm 64*.
For CCCCCC(=O)N1CCCCC1 the results were hIAP act 1.1, mIAP inh -22, mIAP act 1.2 and hIAP block -12.
For COCCNS(=O)(=O)c1ccc2c(c1)oc(=O)c1cc(S(=O)(=O)NCCOC)ccc12 the results were bIAP inh -2, bIAP activator 1, hIAP act 1.1, mIAP inh 0, mIAP act 1 and hIAP block -11.
`NC1=NC(=O)/C(=C\c2ccco2)S1` gave hIAP act 0.87, mIAP inh 75*, mIAP act 0.25, hIAP block 13 and mIAP inh confirm 82*.
`Cc1ccc2nc(Cc3ccc(N)cc3)[nH]c2c1` gave bIAP inh -11, bIAP activator 1.1, hIAP act 1.1, mIAP inh -16, mIAP act 1.2 and hIAP block -13.
O=C1NC(=Nc2ccc(O)cc2)S/C1=C/c1ccco1 was read as bIAP inh 4, bIAP activator 1, hIAP act 0.94, mIAP inh 57*, mIAP act 0.43, hIAP block 6 and mIAP inh confirm 77*.
For CN(CC(=O)Nc1ccccc1Cl)C(=O)c1ccc(N2CCCCCC2)c([N+](=O)[O-])c1 the results were hIAP act 0.89, mIAP inh 8, mIAP act 0.92 and hIAP block 12.
`Cc1ccc(C)c(CN2CCC(CNC(=O)Nc3ccc(C)c(C)c3)CC2)c1` gave hIAP act 1.3, mIAP inh -291, mIAP act 3.9*, hIAP block -27 and mIAP inh confirm -121.
For S=c1[nH]nc(-c2cc(-c3ccccc3)n[nH]2)n1/N=C/C=C/c1ccco1 the results were hIAP act 1.2, mIAP inh 48*, mIAP act 0.52, hIAP block -19 and mIAP inh confirm 47*.
For O=C1CCN(Cc2ccc(Br)cc2)CCN1[C@H](CO)Cc1ccccc1 the results were hIAP act 1.1, mIAP inh 8, mIAP act 0.92 and hIAP block -5.
`NS(=O)(=O)c1ccc(-c2ccc(/C=C3\SC(=S)N(C4CCS(=O)(=O)C4)C3=O)o2)cc1` (centres undefined) gave hIAP act 1, mIAP inh 80*, mIAP act 0.2, hIAP block -3 and mIAP inh confirm 87*.
`CC(C)(C)NC(=O)CSc1nc2cc(S(=O)(=O)N3CCCCC3)ccc2o1` gave hIAP act 1.1, mIAP inh 7, mIAP act 0.93 and hIAP block -8.
Screening Cc1ccc(NC(=O)CCNS(=O)(=O)c2ccc3[nH]c(=O)oc3c2)cc1C returned hIAP act 1.2, mIAP inh 10, mIAP act 0.9 and hIAP block -23.
`O=C1NC(=Nc2ccc3ccccc3c2)S/C1=C/c1ccco1` gave bIAP inh -6, bIAP activator 1.1, hIAP act 1.1, mIAP inh 56*, mIAP act 0.43, hIAP block -8 and mIAP inh confirm 57*.
`COc1ccc(Nc2ncnc3c2c(C)c(C)n3CCCN(C)C)cc1` gave hIAP act 1, mIAP inh -6, mIAP act 1.1 and hIAP block -1.
For CCCNC(=O)N1CCN(S(C)(=O)=O)CC1 the results were bIAP inh 8, bIAP activator 0.9, hIAP act 1, mIAP inh 6, mIAP act 0.94 and hIAP block -2.
COc1cccc(CNC(=O)CCNS(=O)(=O)c2ccc3[nH]c(=O)oc3c2)c1 was read as hIAP act 1.1, mIAP inh 49*, mIAP act 0.51, hIAP block -8 and mIAP inh confirm 77*.
Screening CC(C)=CCc1c(O)cc2c(c1O)C(=O)CC(c1ccccc1)O2 (centres undefined) returned hIAP act 0.86, mIAP inh 7, mIAP act 0.93 and hIAP block 14.
`CCNC(=O)COC(=O)c1ccc(-c2nc3ccccc3s2)s1` gave bIAP inh -10, bIAP activator 1.1, hIAP act 1.1, mIAP inh -8, mIAP act 1.1 and hIAP block -5.
CCOC(=O)N1CCN(CC(=O)Nc2sc(CC)cc2C(=O)c2ccc(OC)cc2)CC1 was read as hIAP act 1.1, mIAP inh 1, mIAP act 0.99 and hIAP block -12.
